Each structure is given as a SMILES string.

A word on the IC50: it is the concentration at which inhibition is half-maximal. A higher IC50 goes with weaker potency. Usually Inhibition stands for the change of the read-out against control, counted positive when it falls.

The subject of experiment [1] is Trypanosoma cruzi. Briefly: Inhibitory concentration against Trypanosoma cruzi (epimastigotes). Type of experiment: functional, organism-based. An outline of the steps:
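Epimastigote growth inhibition; IC50 values are the means of three experiments.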

The test system of experiment [2] is Trypanosoma cruzi. Briefly: Inhibitory concentration against Trypanosoma cruzi (amastigotes). Type of experiment: functional, organism-based.
The subject of experiment [3] is Trypanosoma cruzi. In words: Maximum inhibitory activity against Trypanosoma cruzi (amastigotes).
The subject of experiment [4] is Trypanosoma cruzi. In words: Maximum inhibitory activity against Trypanosoma cruzi (amastigotes). The format is functional.

In the case of `CCCCCCCC(P(=O)(OCC)OCC)P(=O)(OCC)OCC`, the IC50 with Trypanosoma cruzi [1] is more than 50 µM.

In the experiment on Trypanosoma cruzi [1], `CCCCCCCCC(O)(P(=O)(O)O)P(=O)(O)O` returned a 50% inhibitory concentration (IC50) of more than 70 µM.

For the molecule `CCCCCCCCC(P(=O)(OCC)OCC)P(=O)(OCC)OCC`, the concentration for half-maximal inhibition (IC50) in the experiment with Trypanosoma cruzi [2] (Trypanosoma cruzi) and in the experiment on Trypanosoma cruzi [1] was more than 50 µM throughout.

Take `CCCCCCCC(O)(P(=O)(O)O)P(=O)(O)O`: the IC50 in the experiment on Trypanosoma cruzi [2] (Trypanosoma cruzi) and with Trypanosoma cruzi [1] was more than 70 µM each time. For the same molecule, the Inhibition in the experiment with Trypanosoma cruzi [3] turned out to be 41%.

For the molecule `CCCCCCC(O)(P(=O)(O)O)P(=O)(O)O`, the IC50 in the experiment with Trypanosoma cruzi [2] is 18.1 µM.

`CCCCCC(P(=O)(OCC)OCC)P(=O)(OCC)OCC` came in with an IC50 in the experiment on Trypanosoma cruzi [1] of more than 50 µM.

Take `CCCCC(P(=O)(O)O)P(=O)(O)O`: the IC50 in the experiment on Trypanosoma cruzi [2] (Trypanosoma cruzi) and with Trypanosoma cruzi [1] was more than 70 µM in each case.

Turning to `CCCCCCCCCC(P(=O)(O)O)P(=O)(O)O`, the IC50 in the experiment with Trypanosoma cruzi [1] was more than 70 µM.

Turning to `CCCCCC(O)(P(=O)(O)O)P(=O)(O)O`, the half-inhibitory concentration (IC50) in the experiment on Trypanosoma cruzi [2] (Trypanosoma cruzi) and in the experiment with Trypanosoma cruzi [1] was more than 70 µM each time. In addition, the Inhibition with Trypanosoma cruzi [3] turned out to be 34%.

`CCCC(P(=O)(OCC)OCC)P(=O)(OCC)OCC` came in with an Inhibition with Trypanosoma cruzi [4] of 27%. Besides, the IC50 with Trypanosoma cruzi [2] (Trypanosoma cruzi) and with Trypanosoma cruzi [1] was more than 70 µM in each case.

`CCCCCCCC(P(=O)(O)O)P(=O)(O)O` returned an Inhibition in the experiment on Trypanosoma cruzi [4] of 49%. Moreover, the IC50 in the experiment with Trypanosoma cruzi [2] (Trypanosoma cruzi) and in the experiment on Trypanosoma cruzi [1] was more than 70 µM in each case.

`CCCCCCCCCC(P(=O)(OCC)OCC)P(=O)(OCC)OCC`: the IC50 in the experiment with Trypanosoma cruzi [1] was more than 50 µM.

In the case of `CCCCCCC(P(=O)(O)O)P(=O)(O)O`, the Inhibition in the experiment on Trypanosoma cruzi [4] is 47%. Further, the IC50 with Trypanosoma cruzi [2] (Trypanosoma cruzi) and in the experiment on Trypanosoma cruzi [1] was more than 70 µM throughout.

In the case of `CCCCC(P(=O)(OCC)OCC)P(=O)(OCC)OCC`, the IC50 with Trypanosoma cruzi [2] (Trypanosoma cruzi) was more than 50 µM; with Trypanosoma cruzi [1], more than 70 µM.

`CCCCCCCCCCCCCC(O)(P(=O)(O)O)P(=O)(O)O` registered an Inhibition in the experiment on Trypanosoma cruzi [4] of 10%. This molecule also had an IC50 in the experiment on Trypanosoma cruzi [2] (Trypanosoma cruzi) of more than 70 µM.

In the experiment with Trypanosoma cruzi [1], `CCCCCCCCC(P(=O)(O)O)P(=O)(O)O` gave an IC50 of more than 70 µM.

Turning to `CCOP(=O)(OCC)C(CC)P(=O)(OCC)OCC`, the IC50 with Trypanosoma cruzi [2] (Trypanosoma cruzi) was more than 70 µM.

Molecule `CCCCCCCCCC(O)(P(=O)(O)O)P(=O)(O)O` returned an IC50 in the experiment with Trypanosoma cruzi [1] of more than 70 µM.

The molecule `CCCC(P(=O)(O)O)P(=O)(O)O` came in with an Inhibition in the experiment with Trypanosoma cruzi [4] of 28%. The figures for the IC50 in the experiment on Trypanosoma cruzi [2] (Trypanosoma cruzi) and in the experiment with Trypanosoma cruzi [1] were more than 90 µM and more than 100 µM, respectively.

Consider `CCCCCC(P(=O)(O)O)P(=O)(O)O`, for which the IC50 in the experiment on Trypanosoma cruzi [1] was more than 70 µM.

The molecule `CCCCCCC(P(=O)(OCC)OCC)P(=O)(OCC)OCC` registered a concentration for half-maximal inhibition (IC50) with Trypanosoma cruzi [1] of more than 50 µM.

The molecule `CCC(P(=O)(O)O)P(=O)(O)O` registered an Inhibition with Trypanosoma cruzi [4] of 21%. Besides, the IC50 in the experiment with Trypanosoma cruzi [2] (Trypanosoma cruzi) and in the experiment with Trypanosoma cruzi [1] was more than 100 µM in each case.

`CCCC(O)(P(=O)(O)O)P(=O)(O)O` yielded an IC50 in the experiment with Trypanosoma cruzi [1] of more than 70 µM.

For the origin of these results see ChEMBL document CHEMBL1136233, “Bisphosphonates derived from fatty acids are potent inhibitors of Trypanosoma cruzi farnesyl pyrophosphate synthase” (Bioorg Med Chem Lett, 2003).
